Measurements published in ChEMBL document CHEMBL1122526, “Pyridonecarboxylic acids as antibacterial agents. 4. Synthesis and antibacterial activity of 7-(3-amino-1-pyrrolidinyl)-1-ethyl-6-fluoro-1,4 -dihydro-4-oxo-1,8-naphthyridine-3-carboxylic acid and its analogues” (1984).
≈ marks a conversion by molar mass, not a printed value.

Experiments:
Format in all cases: functional
Staphylococcus aureus [1] = assay: In vitro for antibacterial activity against Staphylococcus aureus 209P JC-1
Pseudomonas aeruginosa [2] = assay: in vitro antibacterial activity against Pseudomonas aeruginosa Tsuchijima
Escherichia coli [3] = assay: In vitro antibacterial activity against Escherichia coli NIHJ JC-2
Staphylococcus aureus [4] = assay: Compound was evaluated in vivo for oral antibacterial activity against Staphylococcus aureus 50774 at a dose of 5E8
In short: (§1)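 Mice were given a systemic infection and then treated by the oral route. Challenge doses in cells per mouse were 5 × 10^8 for S. aureus 50774, 9 × 10^6 for E. coli P-5101 and 4 × 10^3 for P. aeruginosa 12. The protective dose is given in mg/kg.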

Escherichia coli [5] = assay: Compound was evaluated in vivo for oral antibacterial activity against Escherichia coli P-5101 at a dose of 9E6; in short: as §1
Pseudomonas aeruginosa [6] = assay: Compound was evaluated in vivo for oral antibacterial activity against Pseudomonas aeruginosa 12 at a dose of 4E3; in short: as §1
Pseudomonas aeruginosa [7] = assay: Compound was evaluated in vivo for oral antibacterial activity iagainst Pseudomonas aeruginosa 12 at a dose of 4E3; in short: as §1

| SMILES | MIC (Staphylococcus aureus [1]) [µg/mL] | MIC (Pseudomonas aeruginosa [2]) [µg/mL] | MIC (Escherichia coli [3]) [µg/mL] | ED50 (Staphylococcus aureus [4]) [mg/kg] | ED50 (Escherichia coli [5]) [mg/kg] | ED50 (Pseudomonas aeruginosa [6]) [mg/kg] | ED50 (Pseudomonas aeruginosa [7]) [mg/kg] |
| --- | --- | --- | --- | --- | --- | --- | --- |
| CCn1cc(C(=O)O)c(=O)c2cc(F)c(N3CCC(O)CC3)nc21 | 0.78 (≈ 2.33 µM) | 6.25 (≈ 18.6 µM) | 3.13 (≈ 9.33 µM) |  |  |  |  |
| CCn1cc(C(=O)O)c(=O)c2cc(F)c(N3CCC(NC=O)C3)nc21 (centres undefined) | 0.78 (≈ 2.24 µM) | 3.13 (≈ 8.99 µM) | 0.78 (≈ 2.24 µM) |  |  |  |  |
| CCn1cc(C(=O)O)c(=O)c2cc(F)c(N3CCC(OC=O)C3)nc21 (centres undefined) | 0.39 (≈ 1.12 µM) | 3.13 (≈ 8.96 µM) | 1.56 (≈ 4.47 µM) |  |  |  |  |
| CCn1cc(C(=O)O)c(=O)c2cc(F)c(N3CCC(NC)C3)nc21 (centres undefined) | 0.39 (≈ 1.17 µM) | 1.56 (≈ 4.67 µM) | 0.2 (≈ 0.598 µM) | 4.8 | 1.4 | 6.5 |  |
| CN(C)C1CCN(c2nc3c(cc2F)c(=O)c(C(=O)O)cn3CCF)C1 (centres undefined) | 0.78 (≈ 2.13 µM) | 6.25 (≈ 17.1 µM) | 0.2 (≈ 0.546 µM) |  |  |  |  |
| NC1CCN(c2nc3c(cc2F)c(=O)c(C(=O)O)cn3CCF)C1 (centres undefined) | 0.39 (≈ 1.15 µM) | 0.39 (≈ 1.15 µM) | 0.1 (≈ 0.296 µM) | 4.6 | 2.8 | 6.3 |  |
| CCn1cc(C(=O)O)c(=O)c2cc(F)c(N3CC(N)C3)nc21 | 0.78 (≈ 2.55 µM) | 0.78 (≈ 2.55 µM) | 0.1 (≈ 0.326 µM) | 8.8 | 4.1 | 12.5 |  |
| C=Cn1cc(C(=O)O)c(=O)c2cc(F)c(N3CC(N)C3)nc21 | 1.56 (≈ 5.13 µM) | 0.39 (≈ 1.28 µM) | 0.1 (≈ 0.329 µM) |  |  |  |  |
| C=Cn1cc(C(=O)O)c(=O)c2cc(F)c(N3CCC(NC(C)=O)C3)nc21 (centres undefined) | 1.56 (≈ 4.33 µM) | 12.5 (≈ 34.7 µM) | 0.78 (≈ 2.16 µM) |  |  |  |  |
| CNC1CCN(c2nc3c(cc2F)c(=O)c(C(=O)O)cn3CCF)C1 (centres undefined) | 0.78 (≈ 2.21 µM) | 0.78 (≈ 2.21 µM) | 0.2 (≈ 0.568 µM) | 15 | 2.8 | 19.3 |  |
| CCn1cc(C(=O)O)c(=O)c2cc(F)c(N3CCC(NN)C3)nc21 (centres undefined) | 0.39 (≈ 1.16 µM) | 12.5 (≈ 37.3 µM) | 1.56 (≈ 4.65 µM) |  |  |  |  |
| CC(=O)N(C)C1CCN(c2nc3c(cc2F)c(=O)c(C(=O)O)cn3CCF)C1 (centres undefined) | 0.39 (≈ 0.989 µM) | 25 (≈ 63.4 µM) | 1.56 (≈ 3.96 µM) |  |  |  |  |
| CCn1cc(C(=O)O)c(=O)c2cc(F)c(N3CCC(NCC(F)(F)F)C3)nc21 (centres undefined) | 0.78 (≈ 1.94 µM) | 50 (≈ 124 µM) | 1.56 (≈ 3.88 µM) |  |  |  |  |
| CCn1cc(C(=O)O)c(=O)c2cc(F)c(N3CCC(CNC(C)=O)CC3)nc21 | 0.78 (≈ 2 µM) | 25 (≈ 64 µM) | 1.56 (≈ 4 µM) |  |  |  |  |
| CCn1cc(C(=O)O)c(=O)c2cc(F)c(N3CCC(N(C)C)C3)nc21 (centres undefined) | 1.56 (≈ 4.48 µM) | 6.25 (≈ 17.9 µM) | 0.78 (≈ 2.24 µM) |  |  |  |  |
| CCn1cc(C(=O)O)c(=O)c2cc(F)c(N3CCCC(N)C3)nc21 (centres undefined) | 0.78 (≈ 2.33 µM) | 6.25 (≈ 18.7 µM) | 0.78 (≈ 2.33 µM) |  |  |  |  |
| C=Cn1cc(C(=O)O)c(=O)c2cc(F)c(N3CCC(NC=O)C3)nc21 (centres undefined) | 0.78 (≈ 2.25 µM) | 3.13 (≈ 9.04 µM) | 0.39 (≈ 1.13 µM) |  |  |  |  |
| CCn1cc(C(=O)O)c(=O)c2cc(F)c(N3CCC(CN)CC3)nc21 | 0.39 (≈ 1.12 µM) | 12.5 (≈ 35.9 µM) | 1.56 (≈ 4.48 µM) |  |  |  |  |
| CCn1cc(C(=O)O)c(=O)c2cc(F)c(N3CC(N)C(O)C3)nc21 (centres undefined) | 1.56 (≈ 4.64 µM) | 3.13 (≈ 9.31 µM) | 1.56 (≈ 4.64 µM) |  |  |  |  |
| C=Cn1cc(C(=O)O)c(=O)c2cc(F)c(N3CCC(N)C3)nc21 (centres undefined) | 0.2 (≈ 0.628 µM) | 0.2 (≈ 0.628 µM) | 0.025 (≈ 0.0785 µM) | 1.6 | 0.72 | 1.6 |  |
| CCn1cc(C(=O)O)c(=O)c2cc(F)c(N3CCCC(O)C3)nc21 (centres undefined) | 1.56 (≈ 4.65 µM) | 25 (≈ 74.6 µM) | 3.13 (≈ 9.33 µM) |  |  |  |  |
| CCn1cc(C(=O)O)c(=O)c2cc(F)c(N3CCC(N(C)C(C)=O)C3)nc21 (centres undefined) | 0.78 (≈ 2.07 µM) | 25 (≈ 66.4 µM) | 6.25 (≈ 16.6 µM) |  |  |  |  |

| SMILES | MIC (Staphylococcus aureus [1]) [µg/mL] | MIC (Pseudomonas aeruginosa [2]) [µg/mL] | MIC (Escherichia coli [3]) [µg/mL] | ED50 (Staphylococcus aureus [4]) [mg/kg] | ED50 (Escherichia coli [5]) [mg/kg] | ED50 (Pseudomonas aeruginosa [6]) [mg/kg] | ED50 (Pseudomonas aeruginosa [7]) [mg/kg] |
| --- | --- | --- | --- | --- | --- | --- | --- |
| CCn1cc(C(=O)O)c(=O)c2cc(F)c(N3CCC(NC(=O)c4ccccc4)CC3)nc21 | 1.56 (≈ 3.56 µM) | > 100 | 12.5 (≈ 28.5 µM) |  |  |  |  |
| CC(=O)NC1CCN(c2nc3c(cc2F)c(=O)c(C(=O)O)cn3CCF)C1 (centres undefined) | 1.56 (≈ 4.1 µM) | 25 (≈ 65.7 µM) | 1.56 (≈ 4.1 µM) |  |  |  |  |
| CCn1cc(C(=O)O)c(=O)c2cc(F)c(N3CCC(NC(C)=O)C3)nc21 (centres undefined) | 0.78 (≈ 2.15 µM) | 6.25 (≈ 17.2 µM) | 6.25 (≈ 17.2 µM) |  |  |  |  |
| CCn1cc(C(=O)O)c(=O)c2cc(F)c(N3CCC(N)CC3)nc21 | 0.2 (≈ 0.598 µM) | 1.56 (≈ 4.67 µM) | 0.2 (≈ 0.598 µM) | > 25 | 6.3 |  | 16.2 |
| CCn1cc(C(=O)O)c(=O)c2cc(F)c(N3CCC(Cl)C3)nc21 (centres undefined) | 0.2 (≈ 0.589 µM) | 12.5 (≈ 36.8 µM) | 0.39 (≈ 1.15 µM) |  |  |  |  |
| C=Cn1cc(C(=O)O)c(=O)c2cc(F)c(N3CCC(NCC(F)(F)F)C3)nc21 (centres undefined) | 1.56 (≈ 3.9 µM) | 100 (≈ 250 µM) | 6.25 (≈ 15.6 µM) |  |  |  |  |
| CCCNC1CCN(c2nc3c(cc2F)c(=O)c(C(=O)O)cn3CC)C1 (centres undefined) | 25 (≈ 69 µM) | > 100 | 6.25 (≈ 17.2 µM) |  |  |  |  |
| CCn1cc(C(=O)O)c(=O)c2cc(F)c(N3CCCC(C(N)=O)C3)nc21 (centres undefined) | 6.25 (≈ 17.2 µM) | 50 (≈ 138 µM) | 12.5 (≈ 34.5 µM) |  |  |  |  |
| C=Cn1cc(C(=O)O)c(=O)c2cc(F)c(N3CCC(N(C)C)C3)nc21 (centres undefined) | 3.13 (≈ 9.04 µM) | 3.13 (≈ 9.04 µM) | 0.39 (≈ 1.13 µM) |  |  |  |  |
| CCn1cc(C(=O)O)c(=O)c2cc(F)c(N3CC(OC)C3)nc21 | 0.78 (≈ 2.43 µM) | 6.25 (≈ 19.5 µM) | 3.13 (≈ 9.74 µM) |  |  |  |  |
| C=Cn1cc(C(=O)O)c(=O)c2cc(F)c(N3CCC(N(C)C(C)=O)C3)nc21 (centres undefined) | 1.56 (≈ 4.17 µM) | 25 (≈ 66.8 µM) | 3.13 (≈ 8.36 µM) |  |  |  |  |
| CCn1cc(C(=O)O)c(=O)c2cc(F)c(N3CCC(O)C3)nc21 (centres undefined) | 0.39 (≈ 1.21 µM) | 0.78 (≈ 2.43 µM) | 0.78 (≈ 2.43 µM) | 5.5 | 6.8 | 42 |  |
| CCn1cc(C(=O)O)c(=O)c2cc(F)c(N3CCC(NC(=O)C(F)(F)F)C3)nc21 (centres undefined) | 0.78 (≈ 1.87 µM) | 6.25 (≈ 15 µM) | 1.56 (≈ 3.75 µM) |  |  |  |  |
| C=Cn1cc(C(=O)O)c(=O)c2cc(F)c(N3CCC(NC)C3)nc21 (centres undefined) | 0.78 (≈ 2.35 µM) | 0.78 (≈ 2.35 µM) | 0.1 (≈ 0.301 µM) | 1.6 | 2 | 3.7 |  |
| CCn1cc(C(=O)O)c(=O)c2cc(F)c(N3CC(O)C3)nc21 | 0.78 (≈ 2.54 µM) | 3.13 (≈ 10.2 µM) | 0.78 (≈ 2.54 µM) |  |  |  |  |
| CCNC1CCN(c2nc3c(cc2F)c(=O)c(C(=O)O)cn3CC)C1 (centres undefined) | 0.78 (≈ 2.24 µM) | 3.13 (≈ 8.98 µM) | 0.78 (≈ 2.24 µM) |  |  |  |  |
| CCOC1CN(c2nc3c(cc2F)c(=O)c(C(=O)O)cn3CC)C1 | 0.78 (≈ 2.33 µM) | 25 (≈ 74.6 µM) | 3.13 (≈ 9.33 µM) |  |  |  |  |
| CCn1cc(C(=O)O)c(=O)c2cc(F)c(N3CC(N4CCOCC4)C3)nc21 | 1.56 (≈ 4.14 µM) | 50 (≈ 133 µM) | 6.25 (≈ 16.6 µM) |  |  |  |  |
| CCn1cc(C(=O)O)c(=O)c2cc(F)c(N3CCC(NC(N)=O)C3)nc21 (centres undefined) | 6.25 (≈ 17.2 µM) | 25 (≈ 68.8 µM) | 3.13 (≈ 8.61 µM) |  |  |  |  |
| CCn1cc(C(=O)O)c(=O)c2cc(F)c(N3CCNCC3)nc21 [ENOXACIN] | 0.78 (≈ 2.44 µM) | 0.78 (≈ 2.44 µM) | 0.2 (≈ 0.624 µM) | 10 | 1.8 | 9 |  |
| CCn1cc(C(=O)O)c(=O)c2cc(F)c(N3CCC(N)C3)nc21 (centres undefined) [ESAFLOXACIN] | 0.2 (≈ 0.624 µM) | 0.39 (≈ 1.22 µM) | 0.1 (≈ 0.312 µM) | 3 | 1.7 | 3.7 |  |
